Assay [1] concerns Candida albicans. Briefly: Antibiofilm activity against Candida albicans NCIM 3471 after 24 hrs by MTT assay. In kind it is functional, organism-based. The conditions noted are these: NCIM 3471, 24 h. Summed up: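 Biofilms formed from C. albicans at 10^5 cells/well in RPMI, exposed to 0–100 µM compound (fluconazole reference) for 24 h at 30 °C. Wells washed with phosphate buffer, then MTT (1 µg/µL) added for 3 h in the dark. Formazan dissolved in DMSO, absorbance read at 575 nm. IC50 for 50% biofilm inhibition taken from the inhibition curve.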
(Tetrazolium assays rely on reduction of a dye to a coloured formazan, in cell work by metabolically active cells.)

Assay [2] has as its system Candida albicans. Kind of assay: Antifungal activity against Candida albicans NCIM 3471 after 48 to 72 hrs by SDA agar dilution method. In kind it is functional. Summed up:
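CLSI agar method. Compounds dissolved in DMSO. C. albicans subcultured on Sabouraud dextrose agar at 25 °C for 72 h, suspended in sterile water at 10^5 cells/mL, and inoculated onto test, drug-free and DMSO control plates. Plates incubated at 25 °C. MIC taken as the lowest concentration that prevents macroscopically visible colonies, read at 48 h and 72 h.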
A general note: In agar dilution, organisms are placed on agar that contains the substance at set levels.

For a further assay, the system named is Escherichia coli. Briefly: Antibacterial activity against Escherichia coli NCIM 2256 after 24 hrs by two-fold serial dilution method. The conditions noted are these: NCIM 2256, 24 h. In kind it is functional. Summed up: (§1)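 Bacterial inocula taken from 24 h nutrient agar cultures at 37±1 °C, brought to […] with sterile saline, grown in nutrient broth. Compounds tested as two-fold serial dilutions at 400, 200, 100, 50, 25, 12.5, 6.25 and 3.13 µg/mL, with ciprofloxacin as reference. Incubation at 37±1 °C; MIC read after 24 h.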

Another assay deals with Pseudomonas aeruginosa. Briefly: Antibacterial activity against Pseudomonas aeruginosa NCIM 2036 after 24 hrs by two-fold serial dilution method. The assay is classed as functional. The note with it: NCIM 2036, 24 h. In short, it runs like this:
as §1

For a further assay, the system named is Bacillus subtilis. Kind of assay: Antibacterial activity against Bacillus subtilis NCIM 2063 after 24 hrs by two-fold serial dilution method. The assay is classed as functional. The note with it: NCIM 2063, 24 h. Summed up:
as §1

A further assay has as its system Staphylococcus aureus. Briefly: Antibacterial activity against Staphylococcus aureus NCIM 2901 after 24 hrs by two-fold serial dilution method. The conditions noted are these: NCIM 2901, 24 h. The assay is classed as functional. In short, it runs like this:
as §1

Values after ≈ are worked out from the molar mass of the structure shown.

On to `O=[N+]([O-])c1cccc(/N=C/c2cccc(/C=C/c3ccc4ccc(Cl)cc4n3)c2)c1`, for which, in the assay on Candida albicans [1], 83.6 µM corresponded to half-maximal inhibition (IC50). The MIC – broadly, the lowest concentration found to suppress growth – in the assay with Candida albicans [2] came out at 106 µg/mL (≈ 256 µM); against Escherichia coli, 185 µg/mL (≈ 447 µM); in the assay on Pseudomonas aeruginosa, 190 µg/mL (≈ 459 µM); in the assay on Bacillus subtilis, 17.4 µg/mL (≈ 42 µM); against Staphylococcus aureus, 104 µg/mL (≈ 252 µM).

Consider `COc1ccc(/N=C/c2cccc(/C=C/c3ccc4ccc(Cl)cc4n3)c2)cc1`, for which the half-inhibitory concentration (IC50) (usually the concentration at which inhibition is half-maximal) in the assay with Candida albicans [1] was 97.5 µM. In addition, the MIC in the assay on Candida albicans [2] stood at 105 µg/mL (≈ 263 µM); against Escherichia coli, 120 µg/mL (≈ 301 µM); against Pseudomonas aeruginosa, 167 µg/mL (≈ 419 µM); in the assay on Bacillus subtilis, 17.6 µg/mL (≈ 44.1 µM); against Staphylococcus aureus, 94.8 µg/mL (≈ 238 µM).

Regarding `Clc1ccc(/N=C/c2cccc(/C=C/c3ccc4ccc(Cl)cc4n3)c2)cc1`, in the assay with Candida albicans [1], the IC50 came out at 66.2 µM. The MIC in the assay with Candida albicans [2] was determined as 94.2 µg/mL (≈ 234 µM); with Escherichia coli, 45 µg/mL (≈ 112 µM); in the assay with Pseudomonas aeruginosa, 228 µg/mL (≈ 567 µM); in the assay on Bacillus subtilis, 31.6 µg/mL (≈ 78.4 µM); against Staphylococcus aureus, 170 µg/mL (≈ 422 µM).

Turning to `Cc1ccc(/N=C/c2cccc(/C=C/c3ccc4ccc(Cl)cc4n3)c2)cc1`, the 50% inhibitory concentration (IC50) in the assay on Candida albicans [1] came out at 96.2 µM. In addition, the minimal inhibitory concentration (MIC) amounted to 164 µg/mL (≈ 429 µM) in the assay on Candida albicans [2]; 205 µg/mL (≈ 535 µM) against Escherichia coli; 177 µg/mL (≈ 462 µM) with Pseudomonas aeruginosa; 17 µg/mL (≈ 44.3 µM) against Bacillus subtilis; 98.5 µg/mL (≈ 257 µM) in the assay with Staphylococcus aureus.

`FC(F)(F)c1cccc(/N=C/c2cccc(/C=C/c3ccc4ccc(Cl)cc4n3)c2)c1` gave a half-inhibitory concentration (IC50) in the assay on Candida albicans [1] of 87.2 µM. Also, the MIC is 191 µg/mL (≈ 437 µM) in the assay with Candida albicans [2]; 102 µg/mL (≈ 233 µM) in the assay with Escherichia coli; 142 µg/mL (≈ 325 µM) in the assay with Pseudomonas aeruginosa; 33.4 µg/mL (≈ 76.5 µM) in the assay on Bacillus subtilis; 71.3 µg/mL (≈ 163 µM) with Staphylococcus aureus.

Consider `Clc1ccc2ccc(/C=C/c3cccc(/C=N/c4ccccc4)c3)nc2c1`, for which half-maximal inhibition in the assay with Candida albicans [1] (IC50) was put at 199 µM. Also, the MIC in the assay with Candida albicans [2] worked out at 98.8 µg/mL (≈ 268 µM); against Escherichia coli it was 110 µg/mL (≈ 298 µM); against Pseudomonas aeruginosa, 102 µg/mL (≈ 277 µM); against Bacillus subtilis it was 32.4 µg/mL (≈ 87.7 µM); against Staphylococcus aureus, 91.6 µg/mL (≈ 248 µM).

The compound `Cc1ccccc1/N=C/c1cccc(/C=C/c2ccc3ccc(Cl)cc3n2)c1` gave an IC50 in the assay with Candida albicans [1] of 166 µM. The MIC in the assay with Candida albicans [2] came to 104 µg/mL (≈ 273 µM); against Escherichia coli, 68.5 µg/mL (≈ 179 µM); against Pseudomonas aeruginosa, 185 µg/mL (≈ 483 µM); with Bacillus subtilis it was 136 µg/mL (≈ 356 µM); with Staphylococcus aureus it was 85.3 µg/mL (≈ 223 µM).

In turn, `O=[N+]([O-])c1ccc(/N=C/c2cccc(/C=C/c3ccc4ccc(Cl)cc4n3)c2)cc1` yielded a half-maximal inhibitory concentration (IC50) with Candida albicans [1] of 92.1 µM. The MIC in the assay on Candida albicans [2] was determined as 121 µg/mL (≈ 293 µM); against Escherichia coli it was 150 µg/mL (≈ 362 µM); with Pseudomonas aeruginosa it was 200 µg/mL (≈ 484 µM); in the assay with Bacillus subtilis, 15.7 µg/mL (≈ 37.9 µM); with Staphylococcus aureus, 166 µg/mL (≈ 400 µM).

Compound `FC(F)(F)c1ccccc1/N=C/c1cccc(/C=C/c2ccc3ccc(Cl)cc3n2)c1` displayed a 50% inhibitory concentration (IC50) in the assay on Candida albicans [1] of 94.3 µM. For the same compound, the MIC against Candida albicans [2] turned out to be 282 µg/mL (≈ 646 µM); against Escherichia coli it was 67.5 µg/mL (≈ 155 µM); with Pseudomonas aeruginosa, 250 µg/mL (≈ 572 µM); against Bacillus subtilis it was 36.2 µg/mL (≈ 82.9 µM); in the assay with Staphylococcus aureus it was 55.3 µg/mL (≈ 127 µM).

In the assay on Candida albicans [1], `FC(F)(F)c1ccc(/N=C/c2cccc(/C=C/c3ccc4ccc(Cl)cc4n3)c2)cc1` had an IC50 of 51.2 µM. Besides, the minimal inhibitory concentration (MIC) with Candida albicans [2] was found to be 174 µg/mL (≈ 399 µM); with Escherichia coli, 84.5 µg/mL (≈ 193 µM); against Pseudomonas aeruginosa, 91.5 µg/mL (≈ 209 µM); in the assay with Bacillus subtilis, 37.7 µg/mL (≈ 86.2 µM); against Staphylococcus aureus, 89.7 µg/mL (≈ 205 µM).

`O=C(O)c1cn(C2CC2)c2cc(N3CCNCC3)c(F)cc2c1=O` [CIPROFLOXACIN]: 50 µg/mL (≈ 151 µM) was the least that counted as inhibitory against Pseudomonas aeruginosa (MIC).

On to `OC(Cn1cncn1)(Cn1cncn1)c1ccc(F)cc1F` [FLUCONAZOLE], for which, in the assay on Candida albicans [2], the minimal inhibitory concentration (MIC) was found to be 50 µg/mL (≈ 163 µM).

The record behind these values is ChEMBL document CHEMBL4330104, “Synthesis, biological evaluations and computational studies of N-(3-(-2-(7-Chloroquinolin-2-yl)vinyl) benzylidene)anilines as fungal biofilm inhibitors” (Bioorg Med Chem Lett, 2019).
